≈ marks a conversion by molar mass, not a printed value. Calls of active or inactive are those of the source. The calls are words filed in the database; no cut-off is given here.
Tested on: not listed separately
Assay: Aqueous solubility of the compound in pH 6.8 JP2 fluid measured after 4 hrs by HPLC-UV analysis
Type: physicochemical
Conditions: not given
How it was run: (§1)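 Test compound diluted from 10 mM DMSO stock 2:165 into JP 1st fluid (pH 1.2) or JP 2nd fluid (pH 6.8); mixed 4 h at 37 °C with rotation at 1000 rpm, then filtered through 0.45 μm PVDF by centrifugation. At least two technical replicates.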

| Compound | solubility at 4 h [µM] |
| --- | --- |
| O=C(O)c1cc(Cl)c2oc3ccccc3c(=O)c2c1 | > 100 |

Tested on: not listed separately
Assay: Total clearance in Sprague-Dawley rat at 1 mg/kg, iv measured up to 8 hrs by LC-MS/MS analysis
Type: ADME, organism-based
Conditions: in vivo
How it was run: (§2)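 Male Sprague Dawley rats (7 weeks old, n = 2) given compound in 10% DMSO/0.1 M phosphate pH 8.5, i.v. or p.o. Caudal-vein blood at 5 min (i.v.), 15, 30 min, 1, 2, 4, 8 h; plasma precipitated with acetonitrile/IS, LC-MS/MS. Non-compartmental analysis; bioavailability = AUC∞(p.o.)/AUC∞(i.v.).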

| Compound | clearance [mL/min/kg] |
| --- | --- |
| O=C(O)c1cc(Cl)c2oc3ccccc3c(=O)c2c1 | 1.27 |

Tested on: not listed separately
Assay: Elimination half life in Sprague-Dawley rat at 1 mg/kg, iv measured up to 8 hrs by LC-MS/MS analysis
Type: ADME, organism-based
Conditions: in vivo, read-out: beta t1/2 (converted)
How it was run: as §2

| Compound | half-life [h] |
| --- | --- |
| O=C(O)c1cc(Cl)c2oc3ccccc3c(=O)c2c1 | 1.7 |

Tested on: not listed separately
Assay: Metabolic stability in Sprague-Dawley rat liver microsomes assessed as residual rate at 1 uM preincubated for 5 mins followed by NADPH addition and measured after 30 mins by LC-MS/MS analysis
Type: ADME, Microsome
Conditions: time 35 min, read-out: Stabilty
How it was run: (§3)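 Rat liver microsomes 0.2 mg/mL with 1 μM compound, 1 mM EDTA, 0.1 M phosphate pH 7.4; 5 min preincubation, then 1 mM NADPH (final) added, 30 min at 37 °C, 60 rpm. Quenched in cold acetonitrile/internal standard, supernatant by LC-MS/MS against time zero. CLint scaled with 44.8 mg protein/g liver, 40.0 g liver/kg. At least two technical replicates.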

| Compound | remaining at 0.5 h, 1 µM [%] |
| --- | --- |
| O=C(O)c1cc(Cl)c2oc3ccccc3c(=O)c2c1 | 88 |

Target: Transthyretin (Homo sapiens) (UniProt P02766)
Assay: Binding affinity to TTR V30M mutant (unknown origin) expressed in Escherichia coli by isothermal titration calorimetry
Conditions: not given

| Compound | Activity |
| --- | --- |
| O=C(O)c1cc(Cl)c2oc3ccccc3c(=O)c2c1 | Active |

Tested on: not listed separately
Assay: Protein binding in Sprague-Dawley rat plasma assessed as unbound fraction at 1 uM measured after 4 hrs by equilibrium dialysis assay
Type: ADME, cell-free
Conditions: not given
How it was run: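 Rat plasma spiked at 1 μM, equilibrium dialysis (8K MWCO) against 0.1 M phosphate pH 7.4 for 4 h at 37 °C, 1000 rpm. Unbound fraction = buffer/plasma concentration ratio. At least two technical replicates.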

| Compound | fraction unbound at 4 h, 1 µM |
| --- | --- |
| O=C(O)c1cc(Cl)c2oc3ccccc3c(=O)c2c1 | 0.017 |

Tested on: not listed separately
Assay: AUC infinity in Sprague-Dawley rat at 1 mg/kg, iv measured up to 8 hrs by LC-MS/MS analysis
Type: ADME, organism-based
Set-up: route intravenous, dose 1 mg/kg, time <=8
Conditions: in vivo

| Compound | AUC(0-inf) [ng·h/mL] |
| --- | --- |
| O=C(O)c1cc(Cl)c2oc3ccccc3c(=O)c2c1 | 13200 |

Tested on: not listed separately
Assay: Volume of distribution at steady state in Sprague-Dawley rat at 1 mg/kg, iv measured up to 8 hrs by LC-MS/MS analysis
Type: ADME, organism-based
Conditions: in vivo, read-out: Vdss
How it was run: as §2

| Compound | Vd [L/kg] |
| --- | --- |
| O=C(O)c1cc(Cl)c2oc3ccccc3c(=O)c2c1 | 0.164 |

Tested on: not listed separately
Assay: Metabolic stability in Sprague-Dawley rat liver microsomes assessed as residual rate at 1 uM measured after 30 mins by LC-MS/MS analysis
Type: ADME, Microsome
Conditions: read-out: Stabilty

| Compound | remaining at 0.5 h, 1 µM [%] |
| --- | --- |
| O=C(O)c1cc(Cl)c2oc3ccccc3c(=O)c2c1 | 88 |

Tested on: not listed separately
Assay: Tmax in Sprague-Dawley rat at 1 mg/kg, po measured up to 8 hrs by LC-MS/MS analysis
Type: ADME, organism-based
Conditions: in vivo
How it was run: as §2

| Compound | Tmax [h] |
| --- | --- |
| O=C(O)c1cc(Cl)c2oc3ccccc3c(=O)c2c1 | 2 |

Tested on: not listed separately
Assay: AUC infinity in Sprague-Dawley rat at 1 mg/kg, po measured up to 8 hrs by LC-MS/MS analysis
Type: ADME, organism-based
Set-up: route oral, dose 1 mg/kg, time <=8
Conditions: in vivo

| Compound | AUC(0-inf) [ng·h/mL] |
| --- | --- |
| O=C(O)c1cc(Cl)c2oc3ccccc3c(=O)c2c1 | 9190 |

Tested on: not listed separately
Assay: Permeability of the compound at 10 uM measured after 4 hrs by PAMPA based LC-MS analysis
Type: ADME
Conditions: read-out: permeability
How it was run: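 PAMPA on pre-coated plates: donor 10 μM compound in 5% DMSO/0.1 M phosphate pH 6.4, acceptor 5% DMSO/0.1 M phosphate pH 7.4; 4 h at 37 °C without agitation. Donor, acceptor and initial donor solutions quantified by LC-MS/MS; recovery above 90%. Antipyrine, metoprolol, sulfasalazine as references. At least two technical replicates.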

| Compound | Papp at 4 h, 10 µM [×10⁻⁶ cm/s] |
| --- | --- |
| O=C(O)c1cc(Cl)c2oc3ccccc3c(=O)c2c1 | 17 |

Tested on: not listed separately
Assay: Bioavailability in Sprague-Dawley rat at 1 mg/kg, iv measured up to 8 hrs by LC-MS/MS analysis
Type: ADME, organism-based
Conditions: in vivo
How it was run: as §2

| Compound | bioavailability [%] |
| --- | --- |
| O=C(O)c1cc(Cl)c2oc3ccccc3c(=O)c2c1 | 69.8 |

Tested on: not listed separately
Assay: Elimination half life in Sprague-Dawley rat at 1 mg/kg, po measured up to 8 hrs by LC-MS/MS analysis
Type: ADME, organism-based
Conditions: in vivo, read-out: beta t1/2 (converted)
How it was run: as §2

| Compound | half-life [h] |
| --- | --- |
| O=C(O)c1cc(Cl)c2oc3ccccc3c(=O)c2c1 | 5 |

Tested on: not listed separately
Assay: Intrinsic clearance in Sprague-Dawley rat liver microsomes at 1 uM preincubated for 5 mins followed by NADPH addition and measured after 30 mins by LC-MS/MS analysis
Type: ADME, Microsome
Conditions: time 35 min, read-out: CLH
How it was run: as §3

| Compound | CLint scaled at 1 µM [mL/min/kg] |
| --- | --- |
| O=C(O)c1cc(Cl)c2oc3ccccc3c(=O)c2c1 | 37.9 |

Target: Transthyretin (Homo sapiens, UniProt P02766, V50M)
Assay: Inhibition of acid-mediated aggregation of TTR V30M mutant (unknown origin) expressed in Escherichia coli pretreated for 30 mins at pH 7 followed by protein dilution in acetate buffer and further incubated for 96 hrs at pH 4.6 by thioflavin-T fluorescence assay
Conditions: not given

| Compound | IC50 [µM] |
| --- | --- |
| Nc1c(O)c(S(=O)(=O)O)c(O)c2c1C(=O)c1ccccc1C2=O | 11 |
| O=C(O)c1ccc2oc3cccc(Cl)c3c(=O)c2c1 | 13 |
| O=C(O)c1cc(Cl)c2oc3ccccc3c(=O)c2c1 | 6.7 |

Tested on: not listed separately
Assay: Cmax in Sprague-Dawley rat at 1 mg/kg, iv measured up to 8 hrs by LC-MS/MS analysis
Type: ADME, organism-based
Set-up: route intravenous, dose 1 mg/kg, time <=8
Conditions: in vivo
How it was run: as §2

| Compound | Cmax [ng/mL] |
| --- | --- |
| O=C(O)c1cc(Cl)c2oc3ccccc3c(=O)c2c1 | 8650 |

Tested on: not listed separately
Assay: Aqueous solubility of the compound in pH 1.2 JP1 fluid measured after 4 hrs ny HPLC-UV analysis
Type: physicochemical
Conditions: not given
How it was run: as §1

| Compound | solubility at 4 h [µM] |
| --- | --- |
| O=C(O)c1cc(Cl)c2oc3ccccc3c(=O)c2c1 | 2.9 (≈ 0.797 µg/mL) |

Tested on: not listed separately
Assay: Cmax in Sprague-Dawley rat at 1 mg/kg, po measured up to 8 hrs by LC-MS/MS analysis
Type: ADME, organism-based
Set-up: route oral, dose 1 mg/kg, time <=8
Conditions: in vivo
How it was run: as §2

| Compound | Cmax [ng/mL] |
| --- | --- |
| O=C(O)c1cc(Cl)c2oc3ccccc3c(=O)c2c1 | 1120 |
